What was measured:
[1] = target: Sodium channel protein type 5 subunit alpha (Homo sapiens, UniProt Q14524); assay: Inhibition of human Nav1.5 by electrophysiology method
[2] = target: Voltage-gated inwardly rectifying potassium channel KCNH2 (Homo sapiens, UniProt Q12809); assay: Inhibition of human ERG
Rattus norvegicus [3] = assay: Total dose normalized AUC in rat 2 mg/kg, po; format: ADME, organism-based; details: in vivo
[4] = target: Sodium-dependent serotonin transporter (Homo sapiens, UniProt P31645); assay: Inhibition of SERT (unknown origin)
[5] = target: T1, Beta-3 adrenergic receptor (Homo sapiens, UniProt P13945); assay: Agonist activity at human beta3 adrenergic receptor relative to R-(-)-isoproterenol
Target sequence in this assay (P13945 whole entry, looked up): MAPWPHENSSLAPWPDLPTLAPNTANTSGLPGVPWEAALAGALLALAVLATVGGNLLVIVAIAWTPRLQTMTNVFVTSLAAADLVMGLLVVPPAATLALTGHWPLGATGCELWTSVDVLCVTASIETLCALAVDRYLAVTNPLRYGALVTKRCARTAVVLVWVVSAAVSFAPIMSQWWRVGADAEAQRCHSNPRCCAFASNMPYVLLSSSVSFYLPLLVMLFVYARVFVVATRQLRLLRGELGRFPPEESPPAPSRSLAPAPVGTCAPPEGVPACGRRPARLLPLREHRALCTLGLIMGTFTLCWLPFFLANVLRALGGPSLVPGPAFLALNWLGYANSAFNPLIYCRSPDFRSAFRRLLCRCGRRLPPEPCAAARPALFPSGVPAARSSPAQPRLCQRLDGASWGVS

[6] = target: Beta-1 adrenergic receptor (Homo sapiens, UniProt P08588); assay: Activity at human beta1 adrenergic receptor
[7] = Volume of distribution in rat at 1 mg/kg, iv or 2 mg/kg, po; format: ADME, organism-based; details: in vivo
[8] = target: T1, Beta-3 adrenergic receptor; assay: Agonist activity at human beta3 adrenergic receptor
Procedure, shortened: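 Human β3 receptor agonist EC50 given as the mean of at least two experiments.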
Target sequence in this assay (P13945 whole entry): as the sequence (P13945 whole entry, looked up) above

[9] = target: Beta-2 adrenergic receptor (Homo sapiens, UniProt P07550); assay: Activity at human beta2 adrenergic receptor
[10] = Half life in rat at 1 mg/kg, iv or 2 mg/kg, po; format: ADME, organism-based; details: in vivo
[11] = Oral bioavailability in rat 2 mg/kg; format: ADME, organism-based; details: in vivo
[12] = Plasma clearance in rat at 1 mg/kg, iv or 2 mg/kg, po; format: ADME, organism-based
[13] = target: Sodium-dependent noradrenaline transporter (Homo sapiens, UniProt P23975); assay: Inhibition of NET (unknown origin) expressed in HEK293 cells assessed as reduction in norepinephrine reuptake; format: cell-based
[14] = Half life in dog at 0.5 mg/kg, iv or 2 mg/kg, po; format: ADME, organism-based, Canis lupus familiaris; details: in vivo
[15] = Oral bioavailability in dog at 2 mg/kg; format: ADME, organism-based, Canis lupus familiaris; details: in vivo
Rattus norvegicus [16] = assay: Unbound dose normalized AUC in rat 2 mg/kg, po; format: ADME, organism-based; details: in vivo
[17] = Unbound fraction in dog at 0.5 mg/kg, iv or 2 mg/kg, po; format: ADME, organism-based, Canis lupus familiaris; details: in vivo
[18] = Volume of distribution in dog at 0.5 mg/kg, iv or 2 mg/kg, po; format: ADME, organism-based, Canis lupus familiaris; details: in vivo
Canis familiaris [19] = assay: Unbound clearance in dog at 0.5 mg/kg, iv or 2 mg/kg, po; format: ADME, organism-based, Canis lupus familiaris; details: in vivo
[20] = Plasma clearance in dog at 0.5 mg/kg, iv or 2 mg/kg, po; format: ADME, organism-based, Canis lupus familiaris
[21] = Induction of phospholipidosis in human HepG2 cells; format: cell-based; details: read-out: A50
Canis familiaris [22] = assay: Total dose normalized AUC in dog at 2 mg/kg, po; format: ADME, organism-based, Canis lupus familiaris; details: in vivo
Canis familiaris [23] = assay: Unbound dose normalized AUC in dog at 2 mg/kg, po; format: ADME, organism-based, Canis lupus familiaris; details: in vivo
[24] = Unbound fraction in rat at 1 mg/kg, iv or 2 mg/kg, po; format: ADME, organism-based; details: in vivo
Rattus norvegicus [25] = assay: Unbound clearance in rat at 1 mg/kg, iv or 2 mg/kg, po; format: ADME, organism-based; details: in vivo
[26] = Volume of distribution in rhesus monkey at 0.5 mg/kg, iv or 2 mg/kg, po; format: ADME, organism-based, Macaca mulatta; details: in vivo
Rhesus monkey [27] = assay: Total dose normalized AUC in rhesus monkey at 2 mg/kg, po; format: ADME, organism-based, Macaca mulatta; details: in vivo
[28] = Oral bioavailability in rhesus monkey at 2 mg/kg; format: ADME, organism-based, Macaca mulatta; details: in vivo
[29] = Plasma clearance in rhesus monkey at 0.5 mg/kg, iv or 2 mg/kg, po; format: ADME, organism-based, Macaca mulatta
[30] = Volume of distribution in rat at 0.5 mg/kg, iv administered as cassette dose or 2 mg/kg, po; format: ADME, organism-based; details: in vivo
[31] = Half life in rat at 0.5 mg/kg, iv administered as cassette dose or 2 mg/kg, po; format: ADME, organism-based; details: in vivo
[32] = Plasma clearance in rat at 0.5 mg/kg, iv administered as cassette dose or 2 mg/kg, po; format: ADME, organism-based
[33] = Half life in rhesus monkey at 0.5 mg/kg, iv or 2 mg/kg, po; format: ADME, organism-based, Macaca mulatta; details: in vivo
[34] = Unbound fraction in rhesus monkey at 0.5 mg/kg, iv or 2 mg/kg, po; format: ADME, organism-based, Macaca mulatta; details: in vivo
Rhesus monkey [35] = assay: Unbound clearance in rhesus monkey at 0.5 mg/kg, iv or 2 mg/kg, po; format: ADME, organism-based, Macaca mulatta; details: in vivo
Rhesus monkey [36] = assay: Unbound dose normalized AUC in rhesus monkey at 2 mg/kg, po; format: ADME, organism-based, Macaca mulatta; details: in vivo

Chain of Sodium-dependent serotonin transporter (P31645 whole entry): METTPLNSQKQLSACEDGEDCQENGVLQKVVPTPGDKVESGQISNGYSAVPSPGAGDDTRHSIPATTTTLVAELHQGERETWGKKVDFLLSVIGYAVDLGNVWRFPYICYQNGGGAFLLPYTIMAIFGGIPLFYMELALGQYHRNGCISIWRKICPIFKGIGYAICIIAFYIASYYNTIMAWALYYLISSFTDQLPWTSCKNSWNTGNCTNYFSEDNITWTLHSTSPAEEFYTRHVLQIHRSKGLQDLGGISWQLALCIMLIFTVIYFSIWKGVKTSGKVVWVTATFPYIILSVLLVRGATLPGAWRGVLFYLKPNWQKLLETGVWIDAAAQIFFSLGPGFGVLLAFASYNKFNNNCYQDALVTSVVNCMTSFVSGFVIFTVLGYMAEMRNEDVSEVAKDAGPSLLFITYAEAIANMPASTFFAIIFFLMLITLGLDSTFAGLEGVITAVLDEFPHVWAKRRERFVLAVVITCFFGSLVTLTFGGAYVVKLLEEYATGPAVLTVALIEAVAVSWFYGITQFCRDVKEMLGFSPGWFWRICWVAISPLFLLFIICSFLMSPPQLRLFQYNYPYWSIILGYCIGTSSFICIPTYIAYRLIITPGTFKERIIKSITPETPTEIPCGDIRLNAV
Chain of Beta-1 adrenergic receptor (P08588 whole entry): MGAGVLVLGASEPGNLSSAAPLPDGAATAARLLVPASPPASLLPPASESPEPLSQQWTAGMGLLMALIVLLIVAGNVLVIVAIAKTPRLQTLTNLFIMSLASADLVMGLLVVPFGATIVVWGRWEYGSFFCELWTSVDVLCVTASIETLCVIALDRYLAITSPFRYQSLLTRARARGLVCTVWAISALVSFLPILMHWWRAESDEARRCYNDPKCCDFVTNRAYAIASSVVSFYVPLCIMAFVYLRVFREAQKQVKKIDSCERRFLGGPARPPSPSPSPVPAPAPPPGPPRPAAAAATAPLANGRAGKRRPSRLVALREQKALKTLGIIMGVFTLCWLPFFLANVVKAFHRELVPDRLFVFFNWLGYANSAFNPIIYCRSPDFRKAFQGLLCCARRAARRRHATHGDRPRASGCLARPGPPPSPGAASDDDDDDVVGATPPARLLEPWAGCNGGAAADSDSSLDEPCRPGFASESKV
Chain of Sodium channel protein type 5 subunit alpha (Q14524 whole entry): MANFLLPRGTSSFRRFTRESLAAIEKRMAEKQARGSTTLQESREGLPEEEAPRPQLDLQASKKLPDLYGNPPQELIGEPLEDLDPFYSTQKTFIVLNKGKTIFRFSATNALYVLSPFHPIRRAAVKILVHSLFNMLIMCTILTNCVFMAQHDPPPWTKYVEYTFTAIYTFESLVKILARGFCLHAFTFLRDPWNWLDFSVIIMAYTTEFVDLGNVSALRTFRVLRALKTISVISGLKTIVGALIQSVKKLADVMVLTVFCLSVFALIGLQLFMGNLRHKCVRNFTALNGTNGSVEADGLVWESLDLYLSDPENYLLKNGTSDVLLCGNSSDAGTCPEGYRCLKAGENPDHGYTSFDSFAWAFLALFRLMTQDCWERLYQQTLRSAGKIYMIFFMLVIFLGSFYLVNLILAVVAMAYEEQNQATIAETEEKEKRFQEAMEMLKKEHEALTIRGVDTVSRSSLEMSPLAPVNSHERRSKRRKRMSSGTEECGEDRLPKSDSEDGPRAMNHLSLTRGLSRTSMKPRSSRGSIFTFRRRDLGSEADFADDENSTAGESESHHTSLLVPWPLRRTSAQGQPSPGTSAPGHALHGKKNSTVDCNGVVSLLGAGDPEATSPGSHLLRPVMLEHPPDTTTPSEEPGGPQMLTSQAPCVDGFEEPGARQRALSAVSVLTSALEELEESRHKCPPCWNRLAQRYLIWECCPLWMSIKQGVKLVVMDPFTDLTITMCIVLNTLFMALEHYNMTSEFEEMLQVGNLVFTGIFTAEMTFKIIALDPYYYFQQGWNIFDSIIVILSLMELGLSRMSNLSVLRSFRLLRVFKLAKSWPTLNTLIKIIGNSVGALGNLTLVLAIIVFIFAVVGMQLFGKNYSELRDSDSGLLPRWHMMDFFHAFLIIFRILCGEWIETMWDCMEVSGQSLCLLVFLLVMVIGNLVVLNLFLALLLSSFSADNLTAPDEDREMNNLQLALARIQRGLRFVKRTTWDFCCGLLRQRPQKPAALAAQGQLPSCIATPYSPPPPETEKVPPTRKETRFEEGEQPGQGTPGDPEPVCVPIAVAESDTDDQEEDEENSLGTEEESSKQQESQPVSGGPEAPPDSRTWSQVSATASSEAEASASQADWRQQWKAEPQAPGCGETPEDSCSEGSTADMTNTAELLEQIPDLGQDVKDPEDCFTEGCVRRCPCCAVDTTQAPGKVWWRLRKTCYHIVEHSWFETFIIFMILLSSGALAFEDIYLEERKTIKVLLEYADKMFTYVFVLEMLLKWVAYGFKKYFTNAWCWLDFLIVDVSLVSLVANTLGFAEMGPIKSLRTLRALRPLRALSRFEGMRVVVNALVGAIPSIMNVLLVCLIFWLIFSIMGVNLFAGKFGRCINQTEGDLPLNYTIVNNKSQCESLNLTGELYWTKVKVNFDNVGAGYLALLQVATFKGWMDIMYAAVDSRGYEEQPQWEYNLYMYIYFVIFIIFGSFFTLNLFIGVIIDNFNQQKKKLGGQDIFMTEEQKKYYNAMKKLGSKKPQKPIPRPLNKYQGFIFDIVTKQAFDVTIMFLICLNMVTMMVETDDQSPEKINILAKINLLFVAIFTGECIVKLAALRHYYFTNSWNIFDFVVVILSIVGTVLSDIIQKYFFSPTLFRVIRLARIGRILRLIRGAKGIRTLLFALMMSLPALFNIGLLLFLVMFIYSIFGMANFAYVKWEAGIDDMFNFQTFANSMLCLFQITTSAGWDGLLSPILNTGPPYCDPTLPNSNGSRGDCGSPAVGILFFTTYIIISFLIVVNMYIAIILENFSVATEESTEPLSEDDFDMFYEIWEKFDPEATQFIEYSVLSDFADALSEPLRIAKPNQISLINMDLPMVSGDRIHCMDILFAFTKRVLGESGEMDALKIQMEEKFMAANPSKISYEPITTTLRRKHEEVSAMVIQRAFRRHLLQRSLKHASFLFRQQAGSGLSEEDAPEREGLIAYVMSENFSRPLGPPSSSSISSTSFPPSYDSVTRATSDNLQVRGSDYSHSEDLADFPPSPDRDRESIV
Chain of Voltage-gated inwardly rectifying potassium channel KCNH2 (Q12809 whole entry): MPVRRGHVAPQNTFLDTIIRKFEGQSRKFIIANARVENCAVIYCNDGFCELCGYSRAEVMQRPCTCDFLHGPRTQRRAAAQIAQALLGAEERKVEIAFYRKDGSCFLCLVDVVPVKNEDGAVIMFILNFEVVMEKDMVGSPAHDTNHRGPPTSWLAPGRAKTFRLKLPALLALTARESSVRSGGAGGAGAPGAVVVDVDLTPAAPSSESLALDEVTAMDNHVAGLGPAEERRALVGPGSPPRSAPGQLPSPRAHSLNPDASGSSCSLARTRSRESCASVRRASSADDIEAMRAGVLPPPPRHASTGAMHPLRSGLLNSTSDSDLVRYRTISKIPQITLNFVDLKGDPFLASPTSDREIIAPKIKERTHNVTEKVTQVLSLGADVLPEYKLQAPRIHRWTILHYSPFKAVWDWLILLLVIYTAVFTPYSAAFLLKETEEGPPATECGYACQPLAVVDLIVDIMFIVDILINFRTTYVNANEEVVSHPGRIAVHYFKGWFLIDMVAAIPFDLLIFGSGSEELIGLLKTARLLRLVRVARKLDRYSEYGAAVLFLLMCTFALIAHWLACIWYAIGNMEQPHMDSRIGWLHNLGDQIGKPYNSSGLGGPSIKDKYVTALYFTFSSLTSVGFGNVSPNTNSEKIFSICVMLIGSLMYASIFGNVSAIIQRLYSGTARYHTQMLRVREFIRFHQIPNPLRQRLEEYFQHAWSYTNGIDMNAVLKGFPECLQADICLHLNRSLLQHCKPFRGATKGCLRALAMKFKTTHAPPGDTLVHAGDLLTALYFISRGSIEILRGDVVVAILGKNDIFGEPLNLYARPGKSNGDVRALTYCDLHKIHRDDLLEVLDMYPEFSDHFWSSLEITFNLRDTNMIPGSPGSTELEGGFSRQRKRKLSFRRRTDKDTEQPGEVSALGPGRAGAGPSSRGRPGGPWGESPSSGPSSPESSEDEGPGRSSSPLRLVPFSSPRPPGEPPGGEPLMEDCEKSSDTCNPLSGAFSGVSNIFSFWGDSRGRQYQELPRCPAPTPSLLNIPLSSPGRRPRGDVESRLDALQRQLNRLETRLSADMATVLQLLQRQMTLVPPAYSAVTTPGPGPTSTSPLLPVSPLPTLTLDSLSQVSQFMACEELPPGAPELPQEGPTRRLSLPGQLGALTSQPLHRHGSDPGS

| Structure (SMILES) | AUC/dose (Rattus norvegicus [3]) [µM·h/mg/kg] | IC50 [4] [µM] | Emax [5] [%] | IC50 [6] [µM] | Vd [7] [L/kg] | EC50 [8] [µM] | IC50 [9] [µM] | half-life [10] [h] | bioavailability [11] [%] | clearance [12] [mL/min/kg] | EC50 [13] [µM] | AUC/dose (Canis familiaris [22]) [µM·h/mg/kg] | IC50 [1] [µM] | IC50 [2] [µM] | AC50 [21] [µM] | other results |
| --- | --- | --- | --- | --- | --- | --- | --- | --- | --- | --- | --- | --- | --- | --- | --- | --- |
| O=C(c1ccc(C[C@@H]2CC[C@H]([C@H](O)c3ccccc3)N2)cc1)N1CCN(Cc2ncn(CC(F)(F)F)n2)CC1 | 0.3 | > 10 | 113 | > 20 | 38 | 0.0016 | > 20 | 5.4 | < 1 | 105 | 0.065 |  | > 30 | > 60 |  |  |
| O=C(c1ccc(C[C@@H]2CC[C@H]([C@H](O)c3ccccc3)N2)cc1)N1CCN(Cc2nnn(CC(F)F)n2)CC1 | 0.05 | > 10 | 101 | > 20 | 21 | 0.0015 | > 20 | 2.6 | 16 | 102 | 0.827 | 0.29 | > 30 |  | > 100 | half-life [14]: 8.5 h; bioavailability [15]: 20%; fAUC/dose (Rattus norvegicus [16]): 0.03 µM·h/mg/kg; fraction unbound [17]: 0.65; Vd [18]: 13 L/kg; CL free (Canis familiaris [19]): 34 mL/min/kg; clearance [20]: 22 mL/min/kg; fAUC/dose (Canis familiaris [23]): 0.19 µM·h/mg/kg; fraction unbound [24]: 0.56; CL free (Rattus norvegicus [25]): 182 mL/min/kg |
| CCc1nnc([C@H]2[C@@H]3CN(C(=O)c4ccc(C[C@@H]5CC[C@H]([C@H](O)c6ccccc6)N5)cc4)C[C@@H]32)o1 | 0.21 |  |  |  |  |  |  |  |  |  |  | 0.46 |  |  |  | Vd [26]: 5.2 L/kg; AUC/dose (Rhesus monkey [27]): 0.06 µM·h/mg/kg; bioavailability [28]: 5%; clearance [29]: 30 mL/min/kg |
| O=C(c1ccc(C[C@@H]2CC[C@H]([C@H](O)c3ccccc3)N2)cc1)N1CCN(Cc2ncn(CC(F)F)n2)CC1 | 0.29 | > 10 | 108 | > 20 | 57 | 0.0029 | > 20 | 7.3 | < 1 | 111 | 0.026 |  | > 30 |  |  |  |
| CCn1nnc(CN2CCN(C(=O)c3ccc(C[C@@H]4CC[C@H]([C@H](O)c5ccccc5)N4)cc3)CC2)n1 |  | > 10 | 91 | > 20 |  | 0.0051 | > 20 |  |  |  | 1.52 |  | > 30 | > 60 |  |  |
| O=C(c1ccc(C[C@@H]2CC[C@H]([C@H](O)c3ccccc3)N2)cc1)N1CCN(Cc2nnn(CC3CC3)n2)CC1 |  | > 10 | 99 | > 20 |  | 0.0052 | > 20 |  |  |  | 1.39 |  | > 30 | 39.4 | 70 |  |

Second part, led by results:

| AUC/dose (Rattus norvegicus [3]) [µM·h/mg/kg] | IC50 [4] [µM] | Emax [5] [%] | IC50 [6] [µM] | Vd [7] [L/kg] | EC50 [8] [µM] | IC50 [9] [µM] | half-life [10] [h] | bioavailability [11] [%] | clearance [12] [mL/min/kg] | EC50 [13] [µM] | AUC/dose (Canis familiaris [22]) [µM·h/mg/kg] | Structure (SMILES) | IC50 [1] [µM] | IC50 [2] [µM] | AC50 [21] [µM] | other results |
| --- | --- | --- | --- | --- | --- | --- | --- | --- | --- | --- | --- | --- | --- | --- | --- | --- |
|  | 8.79 | 99 | > 20 |  | 0.00032 | > 20 |  |  |  | 0.251 |  | Cc1noc(-c2cccc(CN3CCN(C(=O)c4ccc(C[C@@H]5CC[C@H]([C@H](O)c6ccccc6)N5)cc4)CC3)n2)n1 | > 30 | > 60 |  | Vd [30]: 19 L/kg; half-life [31]: 1.8 h; clearance [32]: 181 mL/min/kg |
|  | > 10 | 109 | > 20 |  | 0.0025 | > 20 |  |  |  | 0.254 |  | Cc1nnc(-c2cccc(CN3CCN(C(=O)c4ccc(C[C@@H]5CC[C@H]([C@H](O)c6ccccc6)N5)cc4)CC3)n2)o1 | > 30 |  | 68 |  |
| 0.35 | > 10 | 87 to 88 | > 20 | 19 |  | > 20 | 2.6 | 71 | 71 | 0.339 | 1.3 | O=C(c1ccc(C[C@@H]2CC[C@H]([C@H](O)c3ccccc3)N2)cc1)N1CCN(Cc2ccccn2)CC1 | > 30 |  | 54 | half-life [14]: 12 h; Vd [26]: 11 L/kg; bioavailability [15]: 27%; AUC/dose (Rhesus monkey [27]): 0.34 µM·h/mg/kg; fAUC/dose (Rattus norvegicus [16]): 0.17 µM·h/mg/kg; half-life [33]: 5.8 h; fraction unbound [34]: 0.42; fraction unbound [17]: 0.48; Vd [18]: 6.4 L/kg; CL free (Canis familiaris [19]): 17 mL/min/kg; clearance [20]: 7.9 mL/min/kg; bioavailability [28]: 16%; CL free (Rhesus monkey [35]): 43 mL/min/kg; fAUC/dose (Canis familiaris [23]): 0.62 µM·h/mg/kg; fAUC/dose (Rhesus monkey [36]): 0.14 µM·h/mg/kg; clearance [29]: 18 mL/min/kg; fraction unbound [24]: 0.48; CL free (Rattus norvegicus [25]): 148 mL/min/kg |
